Measured values taken from ChEMBL document CHEMBL5724801, “EUbOPEN Chemogenomics Library - Multiplex” (2024).
Several values for one entry are separate records, joined by “and”; a condition that tells them apart may be missing. Identical values can stand only once.

Assays:
[1] = tested on: U2OS; assay: Multiplex assay against U2OS; type: toxicity, cell-based; settings: human
Method in brief: (§1)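 Live cells were stained at seeding with Hoechst33342, BioTracker Green Microtubule Cytoskeleton Dye, MitoTracker Red and Annexin V Alexa Fluor 680. Following compound addition, they were imaged on a CQ1 microscope at 37°C and 5% CO2 and gated by CellPathfinder machine learning into Hoechst high-intensity objects or normal cells, with normal cells split into healthy, pyknosed or fragmented nuclei and pyknosed cells into mitotic or apoptotic. Tubulin, mitochondrial-mass and membrane-permeability phenotypes are per cents of healthy-nucleus cells.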

[2] = tested on: Fibroblast; assay: Multiplex assay against human fibroblast; type: toxicity, cell-based; method in brief: as §1
[3] = 24 h, 10 µM, compound concentration 10 uM
[4] = 48 h, 1 µM, compound concentration 1 uM
[5] = 48 h, 10 µM, compound concentration 10 uM
[6] = 12 h, 1 µM, compound concentration 1 uM
[7] = 12 h, 10 µM, compound concentration 10 uM
[8] = 24 h, 1 µM, compound concentration 1 uM

SMILES: O=C(NCCN1CCC(n2c(=O)[nH]c3cc(Cl)ccc32)CC1)c1ccc(F)cc1 [HALOPEMIDE]
- Population Apoptotic (%) [1, 3]: 75% and 63%
- Population Fragmented Nuclei (%) [1, 3]: 17% and 16%
- Population Healthy Nuclei (%) [1, 3]: 64% and 71%
- Population Hoechst High Intensity Objects (%) [1, 3]: 2% and 3%
- Population Membrane Permeable-Phenotype (%) [1, 3]: 15% and 26%
- Population Mitochondria Different-Phenotype (%) [1, 3]: 10% and 23%
- Population Mitotic Cells (%) [1, 3]: 25% and 36%
- Population Normal (%) [1, 3]: 97% and 96%
- Population Pyknosed Nuclei (%) [1, 3]: 18% and 12%
- Population Tubulin-Different-Phenotype (%) [1, 3]: 7% and 21%
- Total Cell Count [1, 3]: 271 and 159
- Population Apoptotic (%) [1, 4]: 68% and 95%
- Population Fragmented Nuclei (%) [1, 4]: 16% and 17%
- Population Healthy Nuclei (%) [1, 4]: 75% and 69%
- Population Hoechst High Intensity Objects (%) [1, 4]: 2% and 1%
- Population Membrane Permeable-Phenotype (%) [1, 4]: 4% and 9%
- Population Mitochondria Different-Phenotype (%) [1, 4]: 2% and 5%
- Population Normal (%) [1, 4]: 97% and 98%
- Population Pyknosed Nuclei (%) [1, 4]: 7% and 12%
- Population Tubulin-Different-Phenotype (%) [1, 4]: 2% and 6%
- Total Cell Count [1, 4]: 337 and 187
- Population Apoptotic (%) [1, 5]: 81% and 77%
- Population Fragmented Nuclei (%) [1, 5]: 15% and 13%
- Population Healthy Nuclei (%) [1, 5]: 69% and 67%
- Population Hoechst High Intensity Objects (%) [1, 5]: 3% and 6%
- Population Membrane Permeable-Phenotype (%) [1, 5]: 10% and 16%
- Population Mitochondria Different-Phenotype (%) [1, 5]: 5% and 12%
- Population Mitotic Cells (%) [1, 5]: 18% and 22%
- Population Normal (%) [1, 5]: 96% and 93%
- Population Pyknosed Nuclei (%) [1, 5]: 14% and 18%
- Population Tubulin-Different-Phenotype (%) [1, 5]: 5% and 6%
- Total Cell Count [1, 5]: 382 and 197
- Population Apoptotic (%) [2, 6]: 32% and 44%
- Population Fragmented Nuclei (%) [2, 6]: 11% and 27%
- Population Healthy Nuclei (%) [2, 6]: 62% and 43%
- Population Hoechst High Intensity Objects (%) [2, 6]: 0% and 7%
- Population Membrane Permeable-Phenotype (%) [2, 6]: 1% and 10%
- Population Mitochondria Different-Phenotype (%) [2, 6]: 10% and 0%
- Population Mitotic Cells (%) [2, 6]: 67% and 56%
- Population Normal (%) [2, 6]: 99% and 92%
- Population Pyknosed Nuclei (%) [2, 6]: 26% and 29%
- Population Tubulin-Different-Phenotype (%) [2, 6]: 29% and 56%
- Total Cell Count [2, 6]: 120 and 92
- Population Apoptotic (%) [2, 7]: 55% and 31%
- Population Fragmented Nuclei (%) [2, 7]: 15% and 24%
- Population Healthy Nuclei (%) [2, 7]: 54% and 34%
- Population Hoechst High Intensity Objects (%) [2, 7]: 3% and 4%
- Population Membrane Permeable-Phenotype (%) [2, 7]: 0% and 6%
- Population Mitochondria Different-Phenotype (%) [2, 7]: 17% and 14%
- Population Mitotic Cells (%) [2, 7]: 44% and 68%
- Population Normal (%) [2, 7]: 96% and 95%
- Population Pyknosed Nuclei (%) [2, 7]: 30% and 41%
- Population Tubulin-Different-Phenotype (%) [2, 7]: 77% and 87%
- Total Cell Count [2, 7]: 204 and 148
- Population Apoptotic (%) [2, 8]: 58% and 37%
- Population Fragmented Nuclei (%) [2, 8]: 16% and 32%
- Population Healthy Nuclei (%) [2, 8]: 69% and 41%
- Population Hoechst High Intensity Objects (%) [2, 8]: 3% and 10%
- Population Membrane Permeable-Phenotype (%) [2, 8]: 1% and 5%
- Population Mitochondria Different-Phenotype (%) [2, 8]: 9% and 8%
- Population Mitotic Cells (%) [2, 8]: 41% and 62%
- Population Normal (%) [2, 8]: 96% and 90%
- Population Pyknosed Nuclei (%) [2, 8]: 13% and 26%
- Population Tubulin-Different-Phenotype (%) [2, 8]: 38% and 59%
- Total Cell Count [2, 8]: 128 and 100
- Population Apoptotic (%) [2, 3]: 67% and 41%
- Population Fragmented Nuclei (%) [2, 3]: 23% and 26%
- Population Healthy Nuclei (%) [2, 3]: 51% and 38%
- Population Hoechst High Intensity Objects (%) [2, 3]: 5% and 6%
- Population Membrane Permeable-Phenotype (%) [2, 3]: 0% and 12%
- Population Mitochondria Different-Phenotype (%) [2, 3]: 28% and 32%
- Population Mitotic Cells (%) [2, 3]: 32% and 58%
- Population Normal (%) [2, 3]: 95% and 93%
- Population Pyknosed Nuclei (%) [2, 3]: 24% and 35%
- Population Tubulin-Different-Phenotype (%) [2, 3]: 78% and 94%
- Total Cell Count [2, 3]: 220 and 140
- Population Apoptotic (%) [2, 4]: 52% and 35%
- Population Fragmented Nuclei (%) [2, 4]: 14% and 38%
- Population Healthy Nuclei (%) [2, 4]: 68% and 43%
- Population Hoechst High Intensity Objects (%) [2, 4]: 3% and 4%
- Population Membrane Permeable-Phenotype (%) [2, 4]: 4% and 14%
- Population Mitochondria Different-Phenotype (%) [2, 4]: 7% and 4%
- Population Mitotic Cells (%) [2, 4]: 47% and 64%
- Population Normal (%) [2, 4]: 96% and 95%
- Population Pyknosed Nuclei (%) [2, 4]: 17%
- Population Tubulin-Different-Phenotype (%) [2, 4]: 36% and 63%
- Total Cell Count [2, 4]: 128 and 99
- Population Apoptotic (%) [2, 5]: 80% and 48%
- Population Fragmented Nuclei (%) [2, 5]: 32% and 35%
- Population Healthy Nuclei (%) [2, 5]: 50% and 45%
- Population Hoechst High Intensity Objects (%) [2, 5]: 10% and 5%
- Population Membrane Permeable-Phenotype (%) [2, 5]: 0% and 10%
- Population Mitochondria Different-Phenotype (%) [2, 5]: 35% and 15%
- Population Mitotic Cells (%) [2, 5]: 19% and 52%
- Population Normal (%) [2, 5]: 89% and 94%
- Population Pyknosed Nuclei (%) [2, 5]: 17% and 19%
- Population Tubulin-Different-Phenotype (%) [2, 5]: 77% and 96%
- Total Cell Count [2, 5]: 229 and 136
